Data on four compounds can be found in PMC8381683 (Pharmacology Research & Perspectives, 2021).

Read-outs that look alike come from different tables or passages of the source.

For orientation: Ki means the dissociation constant of the complex between target and ligand, obtained from inhibition or displacement. The term AUC(0-t) denotes exposure summed from dosing to a finite time, without extrapolation to infinity. Low values mean low exposure, high ones high exposure.

For data set [1], the system named is DA turnover in the rat striatum. The data set can be described thus: In vivo DA turnover and serotonin biomarkers in the rat striatum.
For data set [2], the system named is C57BL/6J mice. Kind of data set: Food intake in the mouse. The class given is in vivo. The procedure, abridged: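 C57BL/6J mice (24–26 g) single-housed on a reversed 12 h/12 h cycle, lights off at 9:00 a.m. Test compound given p.o. (vehicle 1% methylcellulose in water, 10 ml/kg) or i.p. 15 min before lights-off. Food consumption recorded at 1:00 p.m., 4 h after lights-off. 8 mice per group.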

Data set [3] concerns the target human H3 histamine receptor (Homo sapiens, UniProt Q9Y5N1). Kind of data set: [35S]-GTPγS functional binding assay on the H3 histamine receptor. It is filed as biochemical.
The next data set concerns the target human NET (SLC6A2) (Homo sapiens, UniProt P23975). The data set can be described thus: fluorescence-based neurotransmitter transporter uptake assay, NET. It is filed as cell-based.
The test system of the next data set is male Wistar rats. The data set can be described thus: Behavioral drug sensitization in the rat. It is filed as in vivo. In outline:
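Male Wistar rats (240–270 g) habituated 1 h in the test room before each daily session. Dosed p.o. (vehicle 1% methylcellulose, 4 ml/kg) or i.p. (saline) immediately before placement in the same dim (5 lux) 76×76 cm open field. Five sessions between 1 and 5 p.m. on 5 successive days. Locomotion video-tracked for 40 min. n=5–6. ANOVA/Fisher's LSD versus vehicle; paired t test versus day 1.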

For data set [4] the following is noted: for Brain AUC0-8h / Brain C max / Brain C max (molar): 10 mg/kg, p.o., male Swiss mice; for Brain C max at pharmacologically active doses / Brain C max at pharmacologically active doses (molar): male, Swiss, mouse, in vivo, po.
For data set [5], the system named is tele-methylhistamine in the brain of mice. As to conditions: cited from earlier work.
The nature of another data set: in vivo. Particulars: male, Swiss, mouse, po, 10 mg/kg.
A further data set concerns the target human DAT (SLC6A3) (Homo sapiens, UniProt Q01959). Kind of data set: cell-based.
For the next data set, the target named is human SERT (SLC6A4) (Homo sapiens, UniProt P31645). The data set can be described thus: cell-based. The class given is cell-based.
The test system of data set [6] is C57BL/6J mice. Kind of data set: Spontaneous locomotor activity in the mouse. It is filed as in vivo. Particulars: p.o.
Data set [7] relates to C57BL/6J mice. Kind of data set: Effect of pitolisant on solriamfetol- or modafinil-induced locomotor activity. It is filed as in vivo, mouse. Particulars: pitolisant 20 mg/kg, p.o.
For data set [8] the following is noted: 10 mg/kg, p.o., male Swiss mice, ref Ligneau et al. 29, cited from earlier work.
Data set [9] concerns extracellular DA in the rat nucleus accumbens. As to conditions: cited from earlier work.
The conditions of data set [10]: cited from earlier work.
The subject of data set [11] is extracellular DA in the rat nucleus accumbens. Kind of data set: In vivo microdialysis in the rat nucleus accumbens. Particulars: p.o. In outline:
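Under chloral hydrate (400 mg/kg i.p.), rats received a stereotaxic guide cannula in nucleus accumbens (AP +1.2 mm from bregma, […], DV −5.8 mm from dura). Recovery ≥5 days, single-housed. In freely moving rats, extracellular DA sampled via a 2-mm microdialysis probe after oral test compound or vehicle (1% methylcellulose in water, 5 ml/kg). n=5–8. ANOVA/Dunnett versus vehicle.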

The subject of data set [12] is tele-methylhistamine in the brain of mice. Kind of data set: Assay of tele-methylhistamine in the brain of mice. Particulars: 30 and 100 mg/kg, p.o., 90 min after treatment. The class given is in vivo, mouse. In outline: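 Male OF1 mice (22–25 g) fasted 16 h, then dosed orally with test compound or vehicle (1% methylcellulose in water, 10 ml/kg). Killed 90 min later. Brain homogenised in 10 volumes ice-cold 0.4 N perchloric acid and centrifuged 2000 g, 30 min, 4℃. Supernatant stored at −20℃. Tele-methylhistamine measured by enzyme immunoassay.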

Where [13] appears, read: D-amphetamine i.p., dose and time not given.
The mark [14] stands for this setting: 64 mg/kg, i.p., fifth day of repeated administration.

human SERT (SLC6A4), sequence (P31645 whole entry): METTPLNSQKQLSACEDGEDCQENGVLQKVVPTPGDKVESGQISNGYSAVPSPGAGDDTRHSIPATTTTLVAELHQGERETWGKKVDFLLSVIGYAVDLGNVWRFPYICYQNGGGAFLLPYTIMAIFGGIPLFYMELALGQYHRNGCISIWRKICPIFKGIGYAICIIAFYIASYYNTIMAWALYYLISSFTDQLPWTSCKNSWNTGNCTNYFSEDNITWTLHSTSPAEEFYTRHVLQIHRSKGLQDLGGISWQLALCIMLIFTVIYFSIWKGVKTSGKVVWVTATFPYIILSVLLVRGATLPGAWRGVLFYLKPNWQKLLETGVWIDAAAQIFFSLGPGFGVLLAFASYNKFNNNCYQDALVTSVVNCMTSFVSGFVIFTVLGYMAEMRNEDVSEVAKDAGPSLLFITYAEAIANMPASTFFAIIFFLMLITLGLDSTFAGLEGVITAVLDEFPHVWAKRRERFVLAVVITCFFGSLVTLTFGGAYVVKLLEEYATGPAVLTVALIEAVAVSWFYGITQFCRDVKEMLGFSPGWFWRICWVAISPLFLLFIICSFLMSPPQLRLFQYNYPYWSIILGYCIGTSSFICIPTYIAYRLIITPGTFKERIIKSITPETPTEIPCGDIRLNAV
human NET (SLC6A2), sequence (P23975 1-628 isoform P23975-2): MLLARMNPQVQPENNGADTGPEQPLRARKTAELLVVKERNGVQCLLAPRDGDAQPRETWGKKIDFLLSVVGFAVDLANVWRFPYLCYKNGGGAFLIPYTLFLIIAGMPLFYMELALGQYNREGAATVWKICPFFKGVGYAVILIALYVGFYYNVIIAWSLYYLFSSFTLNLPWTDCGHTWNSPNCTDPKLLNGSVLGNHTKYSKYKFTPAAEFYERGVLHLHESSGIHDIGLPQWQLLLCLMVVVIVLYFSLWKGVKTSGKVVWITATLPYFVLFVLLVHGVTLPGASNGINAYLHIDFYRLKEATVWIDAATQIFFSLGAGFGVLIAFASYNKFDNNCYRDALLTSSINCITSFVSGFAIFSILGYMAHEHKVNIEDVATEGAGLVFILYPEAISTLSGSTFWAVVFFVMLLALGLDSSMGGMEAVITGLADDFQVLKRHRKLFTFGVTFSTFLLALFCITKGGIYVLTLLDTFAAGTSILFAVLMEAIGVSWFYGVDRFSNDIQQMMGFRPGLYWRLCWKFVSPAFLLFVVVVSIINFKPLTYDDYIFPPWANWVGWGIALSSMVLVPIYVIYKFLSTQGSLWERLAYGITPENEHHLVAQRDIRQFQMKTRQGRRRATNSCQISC
human DAT (SLC6A3), sequence (Q01959 whole entry): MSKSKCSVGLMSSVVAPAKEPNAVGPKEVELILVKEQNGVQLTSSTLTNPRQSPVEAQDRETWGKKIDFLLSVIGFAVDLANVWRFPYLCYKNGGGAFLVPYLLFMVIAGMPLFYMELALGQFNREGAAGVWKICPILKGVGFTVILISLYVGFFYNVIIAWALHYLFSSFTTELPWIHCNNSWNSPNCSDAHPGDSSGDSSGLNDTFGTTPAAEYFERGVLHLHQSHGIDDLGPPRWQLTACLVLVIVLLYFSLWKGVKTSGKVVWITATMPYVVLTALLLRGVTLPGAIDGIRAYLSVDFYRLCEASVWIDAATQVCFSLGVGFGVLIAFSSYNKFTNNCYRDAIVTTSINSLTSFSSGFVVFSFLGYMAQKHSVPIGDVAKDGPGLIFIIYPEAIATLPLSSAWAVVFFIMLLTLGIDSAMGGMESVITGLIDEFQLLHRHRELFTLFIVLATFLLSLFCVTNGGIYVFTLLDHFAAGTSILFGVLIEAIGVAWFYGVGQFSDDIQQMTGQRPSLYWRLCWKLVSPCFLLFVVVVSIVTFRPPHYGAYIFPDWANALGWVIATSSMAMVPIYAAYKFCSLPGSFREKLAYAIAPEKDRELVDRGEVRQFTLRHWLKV
human H3 histamine receptor, sequence (Q9Y5N1 whole entry): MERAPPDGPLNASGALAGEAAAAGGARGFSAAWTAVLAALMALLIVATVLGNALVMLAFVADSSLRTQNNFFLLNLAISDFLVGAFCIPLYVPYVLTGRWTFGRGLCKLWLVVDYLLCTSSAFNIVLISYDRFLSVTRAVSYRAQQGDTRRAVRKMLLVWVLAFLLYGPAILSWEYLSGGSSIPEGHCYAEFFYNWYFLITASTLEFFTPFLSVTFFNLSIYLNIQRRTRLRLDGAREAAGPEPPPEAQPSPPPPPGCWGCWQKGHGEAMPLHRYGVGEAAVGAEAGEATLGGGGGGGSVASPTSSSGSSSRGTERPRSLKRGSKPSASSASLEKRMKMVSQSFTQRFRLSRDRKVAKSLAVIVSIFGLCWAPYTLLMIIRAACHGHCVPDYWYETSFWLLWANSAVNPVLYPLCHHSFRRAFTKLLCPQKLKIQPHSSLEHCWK

In the case of `C[C@H](N)Cc1ccccc1` [D‐amphetamine], in data set [1] (setting [13]), the “change of DA in the rat striatum” value is reported as “+25%” and the “change of DOPAC in the rat striatum” value is on record as −15%. The “decrease in food consumption compared with controls (4 h)” value in the data set on C57BL/6J mice [2] (3 mg/kg, i.p.) came to 56%.

For the compound `NC(=O)C[S+]([O-])C(c1ccccc1)c1ccccc1` (stereo not drawn) [Modafinil], the Kb in data set [3] is greater than 10 µM. This compound had a Ki on human NET (SLC6A2) greater than 10 µM. For the same compound, the “hNET Ki” value on human NET (SLC6A2) (CHO cells expressing human NET, Ki from IC50 by Cheng-Prusoff) was “inactive”. Further, in the data set on male Wistar rats (64 mg/kg, i.p., acute administration (day 1)), the “increase of rat locomotor activity versus controls” value was “+145%”. Also, in the data set on male Wistar rats (setting [14]), the “increase of rat locomotor activity versus control rats” value came out at 419% and the “increase of rat locomotor activity versus same treated rats at day 1” value is on record as 53%. For the same compound, in the data set on C57BL/6J mice [2] (64 mg/kg, p.o.), the “reduction in food intake (4 h)” value is reported as 40%. Further, the “reduction in food intake (4 h)” value with C57BL/6J mice [2] (96 mg/kg, p.o.) is reported as 76%. For the same compound, the “reduction in food intake (4 h)” value in the data set on C57BL/6J mice [2] (128 mg/kg, p.o.) is listed as 96%. Moreover, in data set [4], the “Brain AUC0-8h” value was 2298 ng·h/g, the “Brain C max” value stood at 965 ± 156 ng/g, the “Brain C max (molar)” value is listed as 3.5 µM and the “Brain C max at pharmacologically active doses” value is recorded as 6000-12 000. Further, the “Brain C max at pharmacologically active doses (molar)” value in data set [4] is recorded as 22–45 µM. Further, the “potency in enhancing brain tele-methylhistamine level compared with pitolisant” value in data set [5] (mice) was “less potent”. In “in vivo”, this compound showed an area under the curve AUC(0-t) of 2160 ng·h/mL and a Kp of 1.1.

In turn, `Cl.Clc1ccc(CCCOCCCN2CCCCC2)cc1` [Pitolisant, 1‐{3‐[3‐(4‐Chlorophenyl)propoxy]propyl}piperidine, hydrochloride] yielded an inhibitory constant (Ki) on human DAT (SLC6A3) of 4.1 µM. This compound showed an inhibition constant Ki on human NET (SLC6A2) of 2.5 µM. For the same compound, the inhibitory constant (Ki) at human SERT (SLC6A4) came out at 5.79 µM. Further, the “effect on cumulative locomotor activity over 5.5 h post-dosing” value in the data set with C57BL/6J mice [6] (10 and 20 mg/kg) is recorded as “no significant effect”. In addition, in the data set on C57BL/6J mice [7] (modafinil 64 mg/kg), the “reduction of modafinil-induced hyperlocomotion” value is 58%. Moreover, in the data set on C57BL/6J mice [7] (modafinil 128 mg/kg), the “effect on modafinil-induced hyperlocomotion” value is listed as “not further reduced”. Moreover, the “effect on solriamfetol-induced hyperlocomotion” value in the data set with C57BL/6J mice [7] (solriamfetol 30 mg/kg) is listed as “fully normalized”. In the data set with C57BL/6J mice [7] (solriamfetol 100 mg/kg), the “reduction of solriamfetol-induced hyperlocomotion” value worked out at 68%. Further, the “locomotor effect in rats” value in the data set on male Wistar rats (10 mg/kg, i.p., acute or after 5-day-repeated administrations) is “no hyperlocomotion effects”. The “effect on food intake during the initial 4 h of the night phase” value in the data set with C57BL/6J mice [2] (10 and 20 mg/kg, p.o.) is “did not modify”. In data set [4], the “Brain C max at pharmacologically active doses” value was 10 000-20 000 and the “Brain C max at pharmacologically active doses (molar)” value is 35–70 µM. Besides, the “Brain/plasma AUC ratio” value in [8] (AUC0-8h) is on record as 23.5. In data set [8], the “Brain AUC0-8h” value is given as 34 686 ng/g × h, the “Brain C max (molar)” value is 35 µM, the “Brain T max” value is 30 min and the “Plasma AUC0-8h” value is 1475 ng·h/mL. In addition, in data set [8], the “Plasma C max” value was 441 ± 69 ng/mL and the “Plasma T max” value was 30 min. Moreover, the “effect on levels of extracellular DA in the rat nucleus accumbens” value in [9] was “no effect”. In addition, in data set [5] (p.o., in mice), the “ED50, enhancement of brain tele-methylhistamine level” value is given as 1.6 mg/kg. Besides, the “plasma exposure (C max) in human at therapeutic dose” value in [10] (at 40 mg) was ~ 36 ng/ml.

Take `NC(=O)OC[C@H](N)Cc1ccccc1` [Solriamfetol]: in [3], the Kb was greater than 10 µM. Further, the Ki on human DAT (SLC6A3) came out at 2.4 µM. At human NET (SLC6A2), this compound registered an inhibition constant (Ki) of 4.8 µM. Further, at human SERT (SLC6A4), the inhibition constant Ki is greater than 10 µM. Also, the “hSERT Ki” value on human SERT (SLC6A4) (HEK293 cells expressing human SERT, Ki from IC50 by Cheng-Prusoff) was “inactive”. In data set [1] (30 mg/kg, p.o., 60 min), the “change of DOPAC in the rat striatum” value was −11% and the “effect on DOPAC/DA ratio relative to that of D-amphetamine (2 mg/kg, i.p.)” value is recorded as “about 50%”. Besides, in data set [1] (30 mg/kg, p.o., 60 min, not significant), the “change of DA in the rat striatum” value was “+4%”. In addition, the “decrease in the DOPAC/DA ratio in the rat striatum” value in data set [1] (30 mg/kg, p.o., 60 min after the dose) was determined as 14%. Moreover, the “effect on 5-HIAA/5-HT ratio in the rat striatum” value in data set [1] (3 and 30 mg/kg, p.o., 60 min after dosage) is “No effect”. Also, the “effect on extracellular levels of DA in the nucleus accumbens” value in [11] (30 mg/kg) was “no effects”. In addition, the “increase of extracellular levels of DA in the nucleus accumbens” value in data set [11] (100 mg/kg, 30 min after administration) is on record as “+138 % of basal levels”. Moreover, the “AUC of extracellular DA (% basal dopamine level), enhancement” value in data set [11] (100 mg/kg, 90 min (1.5 h) post-administration period) worked out at 123%. For the same compound, the “effect on tele-methylhistamine levels in the brain of mice” value in [12] is given as “no significant effect”. Also, in data set [12] (listed as solriamfetol), the “effect on tele-methylhistamine levels in the brain of mice” value is “no effect”. In addition, the “effect on cumulative locomotor activity over 5.5 h post-dosing” value in the data set on C57BL/6J mice [6] (30 mg/kg) is listed as “no effect”. In addition, the “locomotor effect in rats” value with male Wistar rats (60 mg/kg, p.o., over the 5-day repeated administration period) is “no significant locomotion effect”. Further, the “locomotor effect in rats” value in the data set with male Wistar rats (100 mg/kg, p.o., acute) is given as “no acute effects”. In the data set with male Wistar rats (100 mg/kg, p.o., day 5), the “increase of rat locomotor activity versus controls” value worked out at 185% and the “increase of rat locomotor activity versus same treated rats at day 1” value worked out at 106%. Moreover, the “inhibition of food intake (4 h)” value in the data set on C57BL/6J mice [2] (30 mg/kg, p.o.) amounted to 25%. In the data set with C57BL/6J mice [2] (100 mg/kg, p.o.), the “inhibition of food intake (4 h)” value turned out to be 40%. Further, in data set [4], the “Brain AUC0-8h” value was 10 990 ng/g × h, the “Brain C max” value is on record as 3935 ± 452 ng/g, the “Brain C max (molar)” value is 20 µM and the “Brain C max at pharmacologically active doses” value is on record as 12 000-40 000. Moreover, the “Brain C max at pharmacologically active doses (molar)” value in data set [4] was 60–200 µM. Moreover, the “plasma exposure (C max) in human at therapeutic dose” value in data set [10] (at 150 mg) is reported as ~ 820 ng/ml. In the data set “in vivo”, this compound had an AUC(0-t) of 1150 ng·h/mL and a Kp of 9.6.
